Species: Homo sapiens
Experiment: The inhibitory concentration for the inhibition of ADP-Triggered Blood Platelet Aggregation
Type: functional
Method in brief: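 Human citrated PRP from unmedicated healthy donors (200g, 10 min, rt spin); PPP from 1000g, 20 min. Serial dilutions in phosphate buffer pH 7.4 preincubated with PRP 30 min at rt, then ADP added. Aggregation followed 10 min at 37 °C, absorbance 595 nm every 30 s with shaking; buffer and PPP-only controls; AMP as positive control.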

IC50 [µM] | SMILES
10 | Nc1ncnc2c1ncn2[C@@H]1O[C@H](COP(=S)(S)OCP(=O)(O)COP(=S)(S)OC[C@H]2O[C@@H](n3cnc4c(N)ncnc43)[C@H](O)[C@@H]2O)[C@@H](O)[C@H]1O (stereo partly specified)
75 | Nc1ncnc2c1ncn2[C@@H]1O[C@H](COP(O)(=S)OC(C(=O)O)C(OP(O)(=S)OC[C@H]2O[C@@H](n3cnc4c(N)ncnc43)[C@H](O)[C@@H]2O)C(=O)O)[C@@H](O)[C@H]1O (stereo partly specified)
80 | Nc1ncnc2c1ncn2[C@@H]1O[C@H](COP(=O)(O)OCP(=O)(O)COP(=O)(O)OC[C@H]2O[C@@H](n3cnc4c(N)ncnc43)[C@H](O)[C@@H]2O)[C@@H](O)[C@H]1O
> 160 | Nc1ncnc2c1ncn2[C@@H]1O[C@H](COP(O)(=S)OCC(OP(O)(O)=S)OP(O)(=S)OC[C@H]2O[C@@H](n3cnc4c(N)ncnc43)[C@H](O)[C@@H]2O)[C@@H](O)[C@H]1O (stereo partly specified)
40 | Nc1ncnc2c1ncn2[C@@H]1O[C@H](COP(O)(=S)OCP(=O)(O)COP(O)(=S)OC[C@H]2O[C@@H](n3cnc4c(N)ncnc43)[C@H](O)[C@@H]2O)[C@@H](O)[C@H]1O (stereo partly specified)
13 | Nc1ncnc2c1ncn2[C@@H]1O[C@H](COP(O)(=S)OCP(=O)(O)COP(O)(O)=S)[C@@H](O)[C@H]1O (stereo partly specified)

From ChEMBL document CHEMBL1136025, “Inhibition of ADP-triggered blood platelet aggregation by diadenosine polyphosphate analogues” (Bioorg Med Chem Lett, 2002)
